The subject of test [1] is SH-SY5Y. The test is described as follows: Inhibition of H2O2-induced apoptosis in human SH-SY5Y cells assessed as necrotic cells at 1.56 uM preincubated for 24 hrs followed by H2O2 addition measured after 4 hrs by Annexin V-FITC/propidium iodide staining based flow cytometry (reference value: 0.9 %). It counts as functional. More on the design: scale not given: the % may be the effect or the level left. In a few lines: (§1)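 Cells were seeded at 3.5×10^4 cells/mL in 6-well plates at 37 °C, 5% CO2. Compound was added at three concentrations for 24 h, then H2O2 (4.8 mM stock solution) to model and drug wells for 4 h. Cells were collected, washed in cold PBS and resuspended in annexin-binding buffer. Staining was annexin V-FITC 10 min, then PI 5 min, in the dark, followed by flow cytometry with quadrant gating.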

Test [2] has as its system SH-SY5Y. The test is described as follows: Inhibition of H2O2-induced apoptosis in human SH-SY5Y cells assessed as late apoptotic cells at 6.25 uM preincubated for 24 hrs followed by H2O2 addition measured after 4 hrs by Annexin V-FITC/propidium iodide staining based flow cytometry (reference value: 26.5 %). Type of test: functional. Details: scale not given: the % may be the effect or the level left. Summed up:
as §1

Test [3] has as its system HBMEC-2. Put plainly: Inhibition of H2O2-induced apoptosis in human HBMEC2 cells preincubated for 24 hrs followed by H2O2 addition measured after 4 hrs by Annexin V-FITC/propidium iodide staining based flow cytometry. Type of test: functional, cell-based. Summed up:
as §1

In test [4] the test system is SH-SY5Y. Put plainly: Inhibition of H2O2-induced apoptosis in human SH-SY5Y cells assessed as late apoptotic cells at 3.13 uM preincubated for 24 hrs followed by H2O2 addition measured after 4 hrs by Annexin V-FITC/propidium iodide staining based flow cytometry (reference value: 26.5 %). It counts as functional. More on the design: scale not given: the % may be the effect or the level left. In a few lines: as §1

In test [5] the test system is SH-SY5Y. The test is described as follows: Protection against H2O2-induced apoptosis in human SH-SY5Y cells assessed as reduction in cell disruption at 1.56 to 6.25 uM preincubated for 24 hrs followed by H2O2 addition measured after 4 hrs by Giemsa staining based inverted phase contrast microscopic analysis. Type of test: functional. Summed up: (§2)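 Cells at 3.5×10^4 cells/mL in 24-well plates were pretreated 24 h with compound at three concentrations, then H2O2 (4.8 mM stock) for 4 h. After PBS washes, cells were fixed in 4% paraformaldehyde/70% cold ethanol for 10 min. Staining was 6% Giemsa or DAPI for 5 min in the dark. Random fields were photographed at 200× by microscope, alongside control and model groups.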

Test [6] is described as follows: Inhibition of H2O2-induced apoptosis in human HBMEC2 cells assessed as early apoptotic cells at 6.25 uM preincubated for 24 hrs followed by H2O2 addition measured after 4 hrs by Annexin V-FITC/propidium iodide staining based flow cytometry (reference value: 8.1 %). Type of test: functional, HBMEC-2. Details: scale not given: the % may be the effect or the level left. In a few lines: as §1

For test [7], the system named is SH-SY5Y. The test is described as follows: Inhibition of H2O2-induced apoptosis in human SH-SY5Y cells assessed as necrotic cells at 3.13 uM preincubated for 24 hrs followed by H2O2 addition measured after 4 hrs by Annexin V-FITC/propidium iodide staining based flow cytometry (reference value: 0.9 %). Type of test: functional. More on the design: scale not given: the % may be the effect or the level left. Summed up:
as §1

For test [8], the system named is SH-SY5Y. Put plainly: Protection against H2O2-induced apoptosis in human SH-SY5Y cells assessed as increase in cell number preincubated for 24 hrs followed by H2O2 addition measured after 4 hrs by DAPI staining based inverted phase contrast microscopic analysis. It counts as functional. Summed up:
as §2

Test [9] has as its system SH-SY5Y. The test is described as follows: Inhibition of H2O2-induced apoptosis in human SH-SY5Y cells assessed as normal cells at 3.13 uM preincubated for 24 hrs followed by H2O2 addition measured after 4 hrs by Annexin V-FITC/propidium iodide staining based flow cytometry (reference value: 67.2 %). Type of test: functional. Details: scale not given: the % may be the effect or the level left. Summed up: as §1

Test [10] relates to SH-SY5Y. The test is described as follows: Protection against H2O2-induced apoptosis in human SH-SY5Y cells assessed as reduction in cell shrinkage at 1.56 to 6.25 uM preincubated for 24 hrs followed by H2O2 addition measured after 4 hrs by Giemsa staining based inverted phase contrast microscopic analysis. Type of test: functional. Summed up: as §2
Test [11] can be described thus: Inhibition of H2O2-induced apoptosis in human HBMEC2 cells assessed as late apoptotic cells at 6.25 uM preincubated for 24 hrs followed by H2O2 addition measured after 4 hrs by Annexin V-FITC/propidium iodide staining based flow cytometry (reference value: 29.4 %). It counts as functional, HBMEC-2. Details: scale not given: the % may be the effect or the level left. In a few lines:
as §1

Test [12] has as its system HBMEC-2. Put plainly: Protection against H2O2-induced apoptosis in human HBMEC2 cells assessed as increase in cell number at 1.56 to 6.25 uM preincubated for 24 hrs followed by H2O2 addition and measured after 4 hrs by Giemsa staining based inverted phase contrast microscopic analysis. It counts as functional. Summed up:
as §2

In test [13] the test system is SH-SY5Y. The test is described as follows: Inhibition of H2O2-induced apoptosis in human SH-SY5Y cells preincubated for 24 hrs followed by H2O2 addition measured after 4 hrs by Annexin V-FITC/propidium iodide staining based flow cytometry. Type of test: functional, cell-based. In a few lines:
as §1

The test system of test [14] is HBMEC-2. Put plainly: Protection against H2O2-induced mitochondrial dysfunction in human HBMEC2 cells assessed as recovery of mitochondrial membrane potential at 1.56 to 6.25 uM preincubated for 24 hrs followed by H202 addition measured after 4 hrs by Rh123 staining based inverted light microscopic analysis. Type of test: functional, cell-based. Summed up: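 Cells in 96-well plates (3.5×10^4 cells/mL) were grown 24 h. They were pretreated 24 h with compound at three concentrations, then exposed to H2O2 (4.8 mM stock) for 4 h. Medium was removed and Rh123 added for 30 min at 37 °C. Cells were washed twice in cold PBS and examined immediately under an inverted microscope for green fluorescence.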

A short description of test [15]: Inhibition of H2O2-induced apoptosis in human HBMEC2 cells assessed as necrotic cells at 6.25 uM preincubated for 24 hrs followed by H2O2 addition measured after 4 hrs by Annexin V-FITC/propidium iodide staining based flow cytometry (reference value: 0.4 %). It counts as functional, HBMEC-2. More on the design: scale not given: the % may be the effect or the level left. Summed up:
as §1

Another test has as its system Chorioallantoic membrane. The test is described as follows: Induction of angiogenesis in chicken chorioallantoic membrane assessed as increase in vascular density at 1 mg/ml measured after 48 hrs by dissecting microscopic analysis. It counts as functional, cell membranes. Conditions: Gallus gallus. In a few lines:
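Fertile eggs were incubated 7 days at 37 °C and 60% humidity. A small window was opened at one end and the membrane was wetted with a drop of sterile saline. Test solution (0.5, 1 or 2 mg/mL) was applied to the allantoic membrane, with PBS for controls. After 48 h the membrane was separated from the shell, then viewed and photographed under a dissecting microscope.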

Test [16] can be described thus: Inhibition of H2O2-induced apoptosis in human HBMEC2 cells assessed as normal cells at 3.13 uM preincubated for 24 hrs followed by H2O2 addition measured after 4 hrs by Annexin V-FITC/propidium iodide staining based flow cytometry (reference value: 62.1 %). Type of test: functional, HBMEC-2. Details: scale not given: the % may be the effect or the level left. In a few lines:
as §1

Test [17] relates to SH-SY5Y. The test is described as follows: Inhibition of H2O2-induced apoptosis in human SH-SY5Y cells assessed as early apoptotic cells at 6.25 uM preincubated for 24 hrs followed by H2O2 addition measured after 4 hrs by Annexin V-FITC/propidium iodide staining based flow cytometry (reference value: 5.4 %). It counts as functional. Details: scale not given: the % may be the effect or the level left. In a few lines:
as §1

For test [18], the system named is SH-SY5Y. Put plainly: Inhibition of H2O2-induced apoptosis in human SH-SY5Y cells assessed as normal cells at 1.56 uM preincubated for 24 hrs followed by H2O2 addition measured after 4 hrs by Annexin V-FITC/propidium iodide staining based flow cytometry (reference value: 67.2 %). It counts as functional. Details: scale not given: the % may be the effect or the level left. Summed up: as §1

Test [19] deals with HBMEC-2. Put plainly: Protection against H2O2-induced apoptosis in human HBMEC2 cells assessed as decrease in number of irregular cells preincubated for 24 hrs followed by H2O2 addition measured after 4 hrs by DAPI staining based inverted phase contrast microscopic analysis. It counts as functional, cell-based. In a few lines: as §2
A short description of test [20]: Inhibition of H2O2-induced apoptosis in human HBMEC2 cells assessed as necrotic cells at 1.56 uM preincubated for 24 hrs followed by H2O2 addition measured after 4 hrs by Annexin V-FITC/propidium iodide staining based flow cytometry (reference value: 0.4 %). It counts as functional, HBMEC-2. More on the design: scale not given: the % may be the effect or the level left. Summed up:
as §1

The subject of test [21] is SH-SY5Y. Put plainly: Inhibition of H2O2-induced apoptosis in human SH-SY5Y cells assessed as early apoptotic cells at 1.56 uM preincubated for 24 hrs followed by H2O2 addition measured after 4 hrs by Annexin V-FITC/propidium iodide staining based flow cytometry (reference value: 5.4 %). It counts as functional. Details: scale not given: the % may be the effect or the level left. Summed up:
as §1

SMILES strings stand for the structures. Calls of active or inactive are those of the source. No cut-off for these calls is given here.

For the compound `COc1cc(CNC(=O)/C=C/c2cc(OC)c(OC)cc2OC)ccc1O`, the Activity is 1.4% in the test on SH-SY5Y [1]; 14% in the test with SH-SY5Y [2]; 21% in the test on SH-SY5Y [4]; 8.3% in test [6]; 0.1% in the test with SH-SY5Y [7]; “Dose-dependent effect” with SH-SY5Y [8]. In addition, the Activity came to 74.7% in the test on SH-SY5Y [9]; 10.2% in test [11]; 0.1% in test [15]; 80.5% in [16]; 2.6% with SH-SY5Y [17]; 70.4% in the test on SH-SY5Y [18]. The Activity result in the test on HBMEC-2 [19] was “Dose-dependent effect”; in [20], 1%; in the test with SH-SY5Y [21], 4.3%. Moreover, the inhibition result in the test on HBMEC-2 [3] and with SH-SY5Y [13] was “Dose-dependent effect” each time. Also, the outcome in the test on SH-SY5Y [5], in the test with SH-SY5Y [10], with HBMEC-2 [12], in the test on HBMEC-2 [14] and in the test on Chorioallantoic membrane was Active.
